Results as given in ChEMBL document CHEMBL3352788, “Characterization of selective exosite-binding inhibitors of matrix metalloproteinase 13 that prevent articular cartilage degradation in vitro” (J Med Chem, 2014).

Key:
Cytochrome P450 2B6 = target: T1, Cytochrome P450 2B6 (Homo sapiens, UniProt P20813); assay: Inhibition of CYP2B6 (unknown origin) using bupropion substrate; format: ADME
T1 sequence (P20813 whole entry): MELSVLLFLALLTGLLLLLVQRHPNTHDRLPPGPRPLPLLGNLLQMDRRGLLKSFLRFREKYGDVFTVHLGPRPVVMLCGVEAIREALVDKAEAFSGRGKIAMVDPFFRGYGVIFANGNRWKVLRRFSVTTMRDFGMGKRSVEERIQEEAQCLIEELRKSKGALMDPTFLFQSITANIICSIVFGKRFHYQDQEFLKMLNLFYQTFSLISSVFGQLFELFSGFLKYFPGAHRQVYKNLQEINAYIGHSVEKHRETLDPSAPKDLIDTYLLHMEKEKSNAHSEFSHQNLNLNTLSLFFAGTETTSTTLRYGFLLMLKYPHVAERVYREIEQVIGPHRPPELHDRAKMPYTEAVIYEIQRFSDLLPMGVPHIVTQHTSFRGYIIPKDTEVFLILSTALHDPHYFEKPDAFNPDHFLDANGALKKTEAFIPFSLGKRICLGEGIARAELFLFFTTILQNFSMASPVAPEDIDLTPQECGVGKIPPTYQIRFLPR
Outline: (§1)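 Human liver microsomes with probe substrate and an NADPH-regenerating system in 0.1 M potassium phosphate pH 7.4 at 37 °C, run in duplicate. Inhibitor at 0–20 μM (0–2.5 μM for one compound), eight concentrations. Reactions were stopped with acetonitrile/formic acid containing isotope-labelled internal standard, and metabolite area ratios were compared with and without inhibitor. IC50 was taken by linear interpolation between bracketing concentrations.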

Cytochrome P450 2C8 = target: T2, Cytochrome P450 2C8 (Homo sapiens, UniProt P10632); assay: Inhibition of CYP2C8 (unknown origin) using amodiaquine substrate; format: ADME; outline: as §1
T2 sequence (P10632 whole entry): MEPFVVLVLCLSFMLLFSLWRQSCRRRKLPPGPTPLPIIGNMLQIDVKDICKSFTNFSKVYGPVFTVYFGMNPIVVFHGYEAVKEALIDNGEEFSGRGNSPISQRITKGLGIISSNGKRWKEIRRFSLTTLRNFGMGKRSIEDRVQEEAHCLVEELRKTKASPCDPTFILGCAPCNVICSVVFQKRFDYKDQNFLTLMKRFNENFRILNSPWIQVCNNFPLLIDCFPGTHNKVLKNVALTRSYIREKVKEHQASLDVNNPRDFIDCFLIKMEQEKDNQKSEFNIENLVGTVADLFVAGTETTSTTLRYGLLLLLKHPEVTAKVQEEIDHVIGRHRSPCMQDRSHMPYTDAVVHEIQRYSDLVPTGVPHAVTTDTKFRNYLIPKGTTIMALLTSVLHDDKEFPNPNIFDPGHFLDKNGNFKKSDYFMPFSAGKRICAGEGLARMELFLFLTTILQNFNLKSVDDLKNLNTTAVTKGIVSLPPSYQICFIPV

Cytochrome P450 2C9 = Cytochrome P450 2C9 (Homo sapiens, UniProt P11712); assay: Inhibition of CYP2C9 (unknown origin) using diclofenac substrate; format: ADME; outline: as §1
Sequence of Cytochrome P450 2C9 (P11712 whole entry): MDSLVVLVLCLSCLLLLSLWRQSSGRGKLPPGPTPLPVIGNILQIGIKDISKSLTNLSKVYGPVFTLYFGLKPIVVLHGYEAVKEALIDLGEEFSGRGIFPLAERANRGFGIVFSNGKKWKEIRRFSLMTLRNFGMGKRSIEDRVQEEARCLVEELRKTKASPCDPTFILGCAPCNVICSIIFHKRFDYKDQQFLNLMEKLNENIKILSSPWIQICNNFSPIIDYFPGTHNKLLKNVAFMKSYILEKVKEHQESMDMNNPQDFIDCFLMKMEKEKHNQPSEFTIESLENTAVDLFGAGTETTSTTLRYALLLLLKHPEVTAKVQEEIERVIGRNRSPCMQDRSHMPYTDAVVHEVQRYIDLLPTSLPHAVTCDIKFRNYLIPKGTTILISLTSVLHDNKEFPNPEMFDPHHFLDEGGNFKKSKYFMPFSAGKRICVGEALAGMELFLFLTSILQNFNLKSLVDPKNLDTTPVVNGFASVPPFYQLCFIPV

Cytochrome P450 2C19 = Cytochrome P450 2C19 (Homo sapiens, UniProt P33261); assay: Inhibition of CYP2C19 (unknown origin) using (S)-mephentoin substrate; format: ADME; outline: as §1
Sequence of Cytochrome P450 2C19 (P33261 whole entry): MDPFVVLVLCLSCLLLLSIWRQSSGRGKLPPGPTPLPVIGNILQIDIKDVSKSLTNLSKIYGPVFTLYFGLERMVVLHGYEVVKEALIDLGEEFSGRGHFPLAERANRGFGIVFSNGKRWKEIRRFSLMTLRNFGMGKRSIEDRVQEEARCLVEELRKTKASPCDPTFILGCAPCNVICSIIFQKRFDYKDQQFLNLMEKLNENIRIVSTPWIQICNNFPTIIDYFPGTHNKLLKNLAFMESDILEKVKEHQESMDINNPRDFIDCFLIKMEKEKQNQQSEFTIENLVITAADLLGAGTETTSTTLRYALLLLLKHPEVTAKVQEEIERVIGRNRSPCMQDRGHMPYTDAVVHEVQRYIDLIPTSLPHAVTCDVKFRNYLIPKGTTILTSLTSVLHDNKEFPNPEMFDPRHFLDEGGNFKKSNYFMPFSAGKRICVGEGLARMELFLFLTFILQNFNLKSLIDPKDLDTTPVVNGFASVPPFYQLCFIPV

Cytochrome P450 3A4 = Cytochrome P450 3A4 (Homo sapiens, UniProt P08684); assay: Inhibition of CYP3A4 (unknown origin) using midazolam substrate; format: ADME
Sequence of Cytochrome P450 3A4 (P08684 whole entry): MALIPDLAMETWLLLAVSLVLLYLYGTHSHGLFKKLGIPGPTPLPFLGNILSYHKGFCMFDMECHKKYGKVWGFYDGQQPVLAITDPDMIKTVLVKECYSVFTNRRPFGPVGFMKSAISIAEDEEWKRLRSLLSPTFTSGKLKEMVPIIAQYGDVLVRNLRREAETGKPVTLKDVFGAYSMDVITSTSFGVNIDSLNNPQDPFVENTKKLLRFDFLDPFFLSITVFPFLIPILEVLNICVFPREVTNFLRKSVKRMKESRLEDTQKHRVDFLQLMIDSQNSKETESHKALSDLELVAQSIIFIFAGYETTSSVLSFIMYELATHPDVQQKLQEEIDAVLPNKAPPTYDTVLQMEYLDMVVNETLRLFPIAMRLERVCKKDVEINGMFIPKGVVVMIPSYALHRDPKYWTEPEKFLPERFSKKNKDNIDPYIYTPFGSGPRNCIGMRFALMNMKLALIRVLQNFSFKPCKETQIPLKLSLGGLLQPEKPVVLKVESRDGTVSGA
Outline: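 Reactions stopped with acetonitrile/0.1% formic acid plus labelled internal standard. Metabolite measured by LC-MS area ratio. IC50 by linear interpolation.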

[1] = target: Matrix metalloproteinase-9 (Homo sapiens) (UniProt P14780); assay: Inhibition of recombinant human MMP-9 using GRIGFL substrate up to 20 uM
Sequence of Matrix metalloproteinase-9 (Homo sapiens) (P14780 whole entry): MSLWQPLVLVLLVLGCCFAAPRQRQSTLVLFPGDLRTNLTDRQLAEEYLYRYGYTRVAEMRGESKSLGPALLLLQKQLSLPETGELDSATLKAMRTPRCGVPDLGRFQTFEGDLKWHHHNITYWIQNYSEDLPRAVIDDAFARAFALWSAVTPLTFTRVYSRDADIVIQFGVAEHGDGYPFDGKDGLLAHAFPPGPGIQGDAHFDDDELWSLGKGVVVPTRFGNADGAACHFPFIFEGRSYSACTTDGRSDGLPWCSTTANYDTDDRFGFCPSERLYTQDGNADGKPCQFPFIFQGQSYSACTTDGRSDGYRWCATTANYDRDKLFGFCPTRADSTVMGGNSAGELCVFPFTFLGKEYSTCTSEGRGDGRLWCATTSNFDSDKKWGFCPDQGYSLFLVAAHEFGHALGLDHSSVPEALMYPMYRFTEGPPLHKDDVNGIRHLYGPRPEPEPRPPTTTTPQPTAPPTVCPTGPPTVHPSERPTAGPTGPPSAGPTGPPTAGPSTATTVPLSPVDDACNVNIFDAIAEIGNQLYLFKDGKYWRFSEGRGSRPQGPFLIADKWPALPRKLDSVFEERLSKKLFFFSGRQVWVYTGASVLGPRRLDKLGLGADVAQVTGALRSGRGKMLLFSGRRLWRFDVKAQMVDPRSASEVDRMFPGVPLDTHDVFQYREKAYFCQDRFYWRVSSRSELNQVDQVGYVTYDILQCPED
Outline: (§2)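 Outsourced microfluidic protease panel. Compound was preincubated with each protease for 30 min at 25 °C, then peptide substrate was added for 3 h at 25 °C and quenched with SDS/EDTA/iodoacetate. Substrate-to-product conversion was measured on LabChip. Compounds were tested singly in a 12-point 3-fold dilution series, top 20 μM (5 μM for two reference compounds).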

[2] = target: Macrophage metalloelastase (Homo sapiens) (UniProt P39900); assay: Inhibition of recombinant human MMP-12 using GRIGFL substrate up to 20 uM; outline: as §2
Sequence of Macrophage metalloelastase (Homo sapiens) (P39900 106-470 limits assumed): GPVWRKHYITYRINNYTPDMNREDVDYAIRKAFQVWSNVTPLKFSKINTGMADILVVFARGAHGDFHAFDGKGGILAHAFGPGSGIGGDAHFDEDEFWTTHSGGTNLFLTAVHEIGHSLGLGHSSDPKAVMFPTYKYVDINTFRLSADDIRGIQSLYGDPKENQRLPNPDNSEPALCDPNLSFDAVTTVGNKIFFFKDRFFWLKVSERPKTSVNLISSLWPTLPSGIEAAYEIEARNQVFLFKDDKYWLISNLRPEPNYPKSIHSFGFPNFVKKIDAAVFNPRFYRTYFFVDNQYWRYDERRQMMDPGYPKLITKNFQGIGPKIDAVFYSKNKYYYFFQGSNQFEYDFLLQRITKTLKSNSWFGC

[3] = target: Angiotensin-converting enzyme (Homo sapiens) (UniProt P12821); assay: Inhibition of recombinant human ACE using RPFNYLAK substrate up to 20 uM; outline: as §2
Sequence of Angiotensin-converting enzyme (Homo sapiens) (P12821 whole entry): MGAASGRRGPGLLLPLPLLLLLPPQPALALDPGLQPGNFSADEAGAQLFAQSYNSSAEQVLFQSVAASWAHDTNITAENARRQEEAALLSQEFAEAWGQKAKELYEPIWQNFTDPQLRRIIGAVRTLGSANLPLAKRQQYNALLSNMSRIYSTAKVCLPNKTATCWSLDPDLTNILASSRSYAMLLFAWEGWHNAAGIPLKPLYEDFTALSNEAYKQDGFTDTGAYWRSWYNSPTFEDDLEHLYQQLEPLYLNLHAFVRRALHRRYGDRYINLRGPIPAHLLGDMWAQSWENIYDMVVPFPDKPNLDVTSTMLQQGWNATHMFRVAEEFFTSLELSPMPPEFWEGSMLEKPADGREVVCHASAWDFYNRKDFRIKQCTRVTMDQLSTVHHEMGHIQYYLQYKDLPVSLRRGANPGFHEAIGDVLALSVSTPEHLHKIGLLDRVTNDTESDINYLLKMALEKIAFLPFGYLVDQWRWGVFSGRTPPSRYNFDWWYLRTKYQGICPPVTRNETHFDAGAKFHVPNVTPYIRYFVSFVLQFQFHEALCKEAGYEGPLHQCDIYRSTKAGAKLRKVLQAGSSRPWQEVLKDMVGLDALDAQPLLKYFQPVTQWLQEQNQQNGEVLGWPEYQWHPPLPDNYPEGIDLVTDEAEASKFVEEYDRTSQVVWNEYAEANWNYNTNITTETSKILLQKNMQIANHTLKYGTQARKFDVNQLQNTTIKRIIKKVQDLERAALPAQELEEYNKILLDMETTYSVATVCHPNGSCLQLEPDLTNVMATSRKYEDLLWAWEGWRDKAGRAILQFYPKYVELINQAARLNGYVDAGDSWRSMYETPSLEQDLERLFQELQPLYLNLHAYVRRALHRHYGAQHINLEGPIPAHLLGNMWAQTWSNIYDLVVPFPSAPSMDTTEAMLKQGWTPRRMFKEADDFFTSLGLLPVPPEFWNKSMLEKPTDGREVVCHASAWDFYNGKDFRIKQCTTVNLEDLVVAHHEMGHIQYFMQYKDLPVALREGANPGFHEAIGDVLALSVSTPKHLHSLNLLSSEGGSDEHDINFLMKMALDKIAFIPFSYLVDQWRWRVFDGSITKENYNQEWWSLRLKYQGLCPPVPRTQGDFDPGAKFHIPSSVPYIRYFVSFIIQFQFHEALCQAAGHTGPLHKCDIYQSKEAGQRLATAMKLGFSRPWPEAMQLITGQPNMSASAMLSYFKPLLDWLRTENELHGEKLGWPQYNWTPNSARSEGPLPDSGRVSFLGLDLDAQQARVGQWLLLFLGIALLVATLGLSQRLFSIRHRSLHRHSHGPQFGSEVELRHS

[4] = target: Cathepsin D (Homo sapiens) (UniProt P07339); assay: Inhibition of recombinant human cathepsin D using EVNLDAEFRK substrate at up to 20 uM after 3 hrs; outline: as §2
Sequence of Cathepsin D (Homo sapiens) (P07339 65-162 limits assumed): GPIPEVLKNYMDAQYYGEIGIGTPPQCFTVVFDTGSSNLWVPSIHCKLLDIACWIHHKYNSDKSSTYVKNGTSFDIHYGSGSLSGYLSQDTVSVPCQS
Sequence of Cathepsin D (Homo sapiens) (P07339 169-412 limits assumed): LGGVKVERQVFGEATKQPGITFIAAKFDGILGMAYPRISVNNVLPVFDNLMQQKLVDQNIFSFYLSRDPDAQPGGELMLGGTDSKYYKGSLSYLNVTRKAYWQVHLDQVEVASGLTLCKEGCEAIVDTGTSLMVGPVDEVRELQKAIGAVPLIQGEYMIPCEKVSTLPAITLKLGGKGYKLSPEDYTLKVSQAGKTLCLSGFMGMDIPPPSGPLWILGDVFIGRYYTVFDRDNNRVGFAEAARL

Caspase-2 (Homo sapiens) = target: T3, Caspase-2 (Homo sapiens) (UniProt P42575); assay: Inhibition of recombinant human caspase 2 using DEVDAA substrate at up to 20 uM after 3 hrs; outline: as §2
T3 sequence (whole entry): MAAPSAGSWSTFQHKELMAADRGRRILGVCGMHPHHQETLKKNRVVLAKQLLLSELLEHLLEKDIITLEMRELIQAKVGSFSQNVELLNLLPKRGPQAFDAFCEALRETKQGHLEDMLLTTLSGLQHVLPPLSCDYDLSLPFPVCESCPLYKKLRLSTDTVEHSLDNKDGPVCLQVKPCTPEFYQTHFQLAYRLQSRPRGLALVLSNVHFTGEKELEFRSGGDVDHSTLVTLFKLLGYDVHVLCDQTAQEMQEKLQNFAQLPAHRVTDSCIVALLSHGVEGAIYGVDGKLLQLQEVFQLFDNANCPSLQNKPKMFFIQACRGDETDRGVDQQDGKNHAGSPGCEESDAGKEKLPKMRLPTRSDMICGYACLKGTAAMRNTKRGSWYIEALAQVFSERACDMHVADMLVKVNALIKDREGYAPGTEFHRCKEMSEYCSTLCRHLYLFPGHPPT

Caspase-3 (Homo sapiens) = target: T4, Caspase-3 (Homo sapiens) (UniProt P42574); assay: Inhibition of recombinant human caspase 3 using DEVDAA substrate at up to 20 uM after 3 hrs; outline: as §2
T4 sequence (whole entry): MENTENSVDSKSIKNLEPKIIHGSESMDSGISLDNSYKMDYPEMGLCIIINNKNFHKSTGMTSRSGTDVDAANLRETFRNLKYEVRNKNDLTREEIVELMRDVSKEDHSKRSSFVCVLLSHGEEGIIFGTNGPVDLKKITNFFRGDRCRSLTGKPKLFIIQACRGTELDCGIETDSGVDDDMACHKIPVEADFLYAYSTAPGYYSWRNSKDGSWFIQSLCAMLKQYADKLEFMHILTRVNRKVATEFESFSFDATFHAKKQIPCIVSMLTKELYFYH

[5] = target: Procathepsin L (Homo sapiens) (UniProt P07711); assay: Inhibition of recombinant human cathepsin L using GGALRAG substrate at up to 20 uM after 3 hrs
Sequence of Procathepsin L (Homo sapiens) (P07711 114-333 limits assumed): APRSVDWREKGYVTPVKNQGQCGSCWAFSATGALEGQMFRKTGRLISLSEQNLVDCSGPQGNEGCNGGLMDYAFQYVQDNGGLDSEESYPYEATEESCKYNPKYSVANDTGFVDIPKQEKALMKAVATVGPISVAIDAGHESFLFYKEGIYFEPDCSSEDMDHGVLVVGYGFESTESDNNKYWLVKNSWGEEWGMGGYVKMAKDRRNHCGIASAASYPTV
Outline: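 Each protease was preincubated 30 min at 25 °C with compound in its assay buffer. Peptide substrate was then added and the reaction ran 3 h at 25 °C before quenching with SDS/EDTA/iodoacetate. Substrate-to-product conversion (%) was read by microfluidic electrophoresis. Compounds were tested in singlicate as 12-point 3-fold dilutions from 20 μM to 0.1 nM. IC50 was taken as the concentration giving 50% of no-compound control activity.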

Collagenase 3 = Collagenase 3 (Homo sapiens, UniProt P45452); assay: Inhibition of full-length recombinant human MMP-13 assessed as bovine type-2 collagen hydrolysis after 22 hrs by fluorescence assay

Cc1cc(CNC(=O)c2cc(C(=O)NCc3ccc(F)c(C)c3)ncn2)ccc1F
IC50 (Cytochrome P450 2B6): > 20 µM
IC50 (Cytochrome P450 2C8): > 20 µM
IC50 (Cytochrome P450 2C9): > 20 µM
IC50 (Cytochrome P450 2C19): > 20 µM

Cn1c(=O)n(Cc2ccc(C(=O)O)cc2)c(=O)c2cc(C#CCc3ccccc3)ccc21
IC50 (Cytochrome P450 2B6): > 2.5 µM
IC50 (Cytochrome P450 2C8): > 2.5 µM
IC50 (Cytochrome P450 2C9): > 2.5 µM
IC50 (Cytochrome P450 2C19): > 2.5 µM
IC50 (Cytochrome P450 3A4): > 2.5 µM

Cc1ccc(CSc2nc(O)c3c(n2)CCC3)cc1
inhibition [1]: > 10%
inhibition [2]: > 10%
inhibition [3]: > 10%
inhibition [4]: < 10%
inhibition (Caspase-2 (Homo sapiens)): < 10%
inhibition (Caspase-3 (Homo sapiens)): < 10%
inhibition [5]: < 10%
inhibition (Collagenase 3): Dose-dependent effect

COC(=O)c1ccc(CSc2nc3c(c(=O)[nH]2)CCC3)cc1
inhibition [1]: > 10%
inhibition [2]: > 10%
inhibition [3]: > 10%
inhibition [4]: < 10%
inhibition (Caspase-2 (Homo sapiens)): < 10%
inhibition (Caspase-3 (Homo sapiens)): < 10%
inhibition [5]: < 10%
IC50 (Cytochrome P450 2B6): > 20 µM
IC50 (Cytochrome P450 2C8): > 20 µM
IC50 (Cytochrome P450 2C9): > 20 µM
IC50 (Cytochrome P450 2C19): > 20 µM
IC50 (Cytochrome P450 3A4): > 20 µM
IC50 (Collagenase 3): 2.3 µM

Oc1nc(SCc2ccc(Cl)cc2)nc2c1CCC2
inhibition [1]: > 10%
inhibition [2]: > 10%
inhibition [3]: > 10%
inhibition [4]: < 10%
inhibition (Caspase-2 (Homo sapiens)): < 10%
inhibition (Caspase-3 (Homo sapiens)): < 10%
inhibition [5]: < 10%
IC50 (Cytochrome P450 2B6): > 20 µM
IC50 (Cytochrome P450 2C8): > 20 µM
IC50 (Cytochrome P450 2C9): 19 µM
IC50 (Cytochrome P450 2C19): 6.5 µM
IC50 (Cytochrome P450 3A4): > 20 µM
IC50 (Collagenase 3): 0.7 µM
inhibition (Collagenase 3): Dose-dependent effect
